# Hits are enriched below; roughly 2.2% of the tested compounds scored in any of these assays.
# Tb hexokinase = T. brucei hexokinase 1 inhibition; recombinant TbHK1, G6PDH-coupled NADH A340; inhibition, % at 10 µM; 0.11% of 220,000 active; AID 1430;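 active = inhibition of 50% or more in the single-dose primary screen; inactive = inhibition below 50%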
# Runt-CBFb FRET = inhibitors of human RUNX1 Runt domain binding to CBFb; Q01196+Q13951; Cerulean-Runt/Venus-CBFb FRET ratio 530/480, 1 h; inhibition, % at 20 µM; 0.46% of 220,000 active;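 active = inhibition over about 50% at 20 µM in the single-dose screen, limit read from the data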;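 note: 0% = DMSO wells and 100% = excess unlabeled CBFb competitor control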
#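 test system = Cerulean-tagged RUNX1 Runt domain (FRET donor) fusion protein | reagent = Venus-CBFb binding partner, 100 nM | incubation = protein complex preformed 1 h, compound exposure 1 h, room temperature, dark | detection = FRET fluorescence | read-out basis = loss of energy transfer signal | controls = 5 µM unlabeled CBFb as full-inhibition high control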
# RanGTP-Impb inh = inhibitors of RanGTP-importin-beta interaction, primary screen, biochemical, FRET, CFP-Ran, YFP-importin-beta, homogeneous | inhibition, % (no concentration beside the values) | cell-free CFP-Ran/YFP-importin-beta FRET ratio | 1.1% of 300,000 active | AID 2216;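 active = more than half of the replicate wells show a fall in the fluorescence ratio signal beyond about 16%, limit read from the data, passing the limit was not always enough; inconclusive = exactly half of the replicate wells pass the set limit; inactive = fewer than half of replicates pass the limit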;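 note: 0% = DMSO wells and 100% = Ran loaded with GDP instead of GTP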
# Runt-SMMHC FRET = blocks binding of human RUNX1 Runt domain to CBFb-SMMHC; Q01196+Q13951; Cerulean-Runt/Venus-CBFb-SMMHC FRET ratio 530/480, 1 h; inhibition, % at 20 µM; 0.74% of 220,000 active; AID 1434;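 active = mean inhibition across duplicate retests at 20 µM reaching about 50%, limit read from the data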;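 note: 0% = DMSO wells and 100% = wells with excess untagged CBFb-SMMHC; inhibitors lower the FRET ratio by blocking Runt binding to CBFb-SMMHC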
# 14-3-3 Bad PPI = disrupts binding of bovine 14-3-3 zeta to phospho-Bad peptide | TR-FRET 14-3-3zeta/Dy647-pBad peptide displacement, 1 h | 0.71% of 220,000 active | P63103 | inhibition, % at 21.7 µM;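 active = inhibition above about 70%, limit read from the data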;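 note: 0% = full 14-3-3 plus peptide FRET controls and 100% = background without 14-3-3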
# Target sequence (P63103 whole entry, looked up): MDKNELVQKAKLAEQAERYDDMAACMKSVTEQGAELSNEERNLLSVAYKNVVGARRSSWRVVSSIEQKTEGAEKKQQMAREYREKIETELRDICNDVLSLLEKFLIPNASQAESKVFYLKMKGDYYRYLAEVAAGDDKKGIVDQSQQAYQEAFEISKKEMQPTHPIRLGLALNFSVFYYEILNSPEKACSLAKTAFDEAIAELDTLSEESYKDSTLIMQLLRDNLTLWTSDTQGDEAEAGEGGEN
# Hck-Nef inh = human Hck-Nef kinase inhibition. P08631. 0.68% of 220,000 active. Recombinant Hck-YEEI plus Nef, Z-Lyte FRET kinase assay. inhibition, % at 20 µM;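 active = Hck-Nef kinase inhibition above about 50%, limit read from the data; inactive = inhibition below that limit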;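 note: 0% = DMSO with Hck plus Nef and 100% = Hck alone without Nef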
# Numbers without * were called inactive; ? = inconclusive; . = not tested or not shown.
SMILES,Tb hexokinase,Runt-CBFb FRET,RanGTP-Impb inh,Runt-SMMHC FRET,14-3-3 Bad PPI,Hck-Nef inh
CCN1CCc2c(C#N)c(N3CCOCC3)nc(NCc3ccccc3)c2C1,-15,40,28*,58*,.,4
Cc1ccnc(NC(=O)c2ccc(Cl)c(NC(=O)CCc3ccccc3)c2)c1,1,0,24*,-2,-1,4
Cc1ccc2cc3c(NC(=O)c4cccnc4)nn(C)c3nc2c1,-4,3,?,12,-4,-2
COC(=O)C1CSC(C(=O)OC)N1C(=O)CN1CCN(c2ccc(OC)cc2)CC1 (stereo not given),0,2,?,3,-5,-4
Cc1ccc(-c2csc(NC(=O)/C=C/c3ccco3)c2C(=O)O)cc1,-1,12,?,-4,-8,52*
O=S(=O)(c1ccc(Cl)cc1)N1CCC(N2CCOCC2)CC1,-4,2,-1,-4,80*,0
O=c1c2ccccc2oc2cc(NCCCN3CCOCC3)ccc12,.,.,46*,.,.,.
CCc1nc(N2CCN(Cc3ccc4c(c3)OCO4)CC2)c2oc3ccccc3c2n1,0,-3,5,-8,80*,-2
O=C(NCCCl)Nc1cccc(Br)c1,-1,0,2,-2,-2,9
O=C1/C(=C/N(C(=O)c2ccco2)c2ccc(Cl)cc2)Sc2ccccc21,2,21,10,75*,-6,6
Cc1ccc(C2=NNC(c3ccc(Cl)cc3)=Nc3ccccc32)o1,-2,2,-5,-5,-31,4
Cc1cccn2c(=O)c(/C=C3\SC(=S)NC3=O)c(NCCCN3CCOCC3)nc12,-24,26,35*,-67,-12,-12
Cc1ccc(S(=O)(=O)c2c(N)n(CCCN(C)C)c3nc4ccccc4nc23)cc1,-33,8,1,21,0,94*
COc1ccc(-c2cnnn2-c2ccc([N+](=O)[O-])cc2)cc1,.,.,1,.,.,.
COc1cc(C(=O)OC(C)CN2C(C)CCCC2C)cc(OC)c1OC (stereo not given),.,.,1,.,.,.
O=[N+]([O-])c1ccccc1/C=C/C=N/n1c(-c2ccccc2)n[nH]c1=S,-4,12,7,12,7,-6
Cc1cccc(/C=C(\C(=O)C(=O)O)c2ccc3ccccc3n2)c1,1,24,29*,73*,0,40
CC(C)CN(C(=O)COC(=O)C(C)N1C(=O)c2ccccc2C1=O)c1c(N)n(Cc2ccccc2)c(=O)[nH]c1=O (stereo not given),.,.,1,.,.,.
CCCN1CCC2(CC1)C(C#N)=C(N)Oc1c2sc2nc(C)cc(C)c12,2,6,26*,12,5,3
CCc1c(C)nc(N2CCN(c3ccccc3F)CC2)[nH]c1=O,.,.,3,.,.,.
O=C1CCC(C(=O)N2CCCC(Nc3ccc(F)cc3)C2)=NN1 (stereo not given),.,.,-2,.,.,.
O=C(Cn1cnc2scc(-c3cccc([N+](=O)[O-])c3)c2c1=O)NCc1ccco1,0,2,-1,-4,16,54*
O=C(NC1CC1)c1cc(-c2ccccn2)nc2ccccc12,-10,0,-1,0,7,1
Cc1oc(-c2ccccc2)[n+]([O-])c1C,-5,1,-4,0,.,-1
COc1cc(OC)c(C2CC(=O)N3CN(c4ccc(C)cc4)CSC3=C2C#N)cc1OC (stereo not given),-22,101*,-93,101*,9,2
SMILES,Tb hexokinase,Runt-CBFb FRET,RanGTP-Impb inh,Runt-SMMHC FRET,14-3-3 Bad PPI,Hck-Nef inh
CNc1nc(-c2ccccc2)cc(C(F)(F)F)c1C#N,4,24,12,119,-3,68*
COc1ccc(C2=NN(c3ccc(C=O)cc3)C(c3ccccc3)C2)cc1 (stereo not given),.,.,31*,.,.,.
O=C(O)C1CSC(c2ccco2)N1 (stereo not given),-2,2,3,-5,26,10
N#Cc1c(-c2cccs2)cc(-c2cccs2)[nH]c1=O,-18,86*,45*,80*,1,109*
CCOC(=O)C(NCCCCl)c1ccccc1 (stereo not given),-5,1,-1,-4,73*,-2
CC1=C(C(=O)Nc2cc(C)ccn2)C(c2ccc(C)cc2)C2=C(CCCC2=O)N1 (stereo not given),-14,18,-4,51*,4,36
O=C(CC(=O)Nc1ccc(Cl)cc1)N/N=C\c1cccc(F)c1,.,.,-1,.,.,.
O=C(/C=C/c1ccccc1)NCC(=O)N/N=C/c1cccs1,.,.,0,.,.,.
CNC(=O)c1cc2c(=O)n3cc(C)ccc3nc2n(C(C)C)c1=N,-7,11,181*,41,-11,171*
O=C(NC1CCCc2ccccc21)c1cncc(Br)c1 (stereo not given),0,1,3,2,-3,-20
Cc1cc(C(=O)COC(=O)c2ccccc2Br)c(C)n1CC1CCCO1 (stereo not given),-13,-1,-1,0,-1,25
CC(=O)Nc1cc(C(=O)NCc2ccco2)ccc1Sc1ccc(Cl)cc1,31,-3,6,-4,3,3
O=C(O)CCC(=O)N1N=C(c2ccc(Br)cc2)CC1c1cccs1 (stereo not given),-4,-1,-7,-4,82*,15
CCOCCCNC(=O)c1c(N)n(-c2ccc(S(N)(=O)=O)cc2)c2nc3ccccc3nc12,-5,35,?,58*,.,6
O=C(O)CN1C(=O)C(=O)N(Cc2ccc(Cl)cc2Cl)C1=O,.,.,-1,.,.,.
O=C(NNc1c2ccccc2nc2ccccc12)c1ccccc1O,0,14,.,48,3,58*
CN1CCN(C(=S)NC(CC(=O)c2ccccc2)c2ccccc2)CC1 (stereo not given),-9,-1,-2,2,-10,9
Cc1cccn2cc(COc3ccc(-c4ccccc4)cc3)nc12,4,.,-2,-11,79*,0
O=c1c2nnn(Cc3ccccc3)c2ncn1C/C=C/c1ccccc1,-2,0,-2,-2,2,-1
COc1ccc(OC)c(NC(=O)CSc2nc3ccccc3c3nc4ccccc4n23)c1,-11,-2,.,-4,92*,2
CC(=O)COc1ccc2cc(-c3ccccc3)c(=O)oc2c1,.,.,7,.,.,.
Cc1ccc(C(=O)Cn2c(C(=O)/C=C/c3ccccc3)nc3ccccc32)cc1,-10,-2,1,-10,-19,2
COc1ccccc1C1CC(c2cccs2)=Nc2ccccc2S1 (stereo not given),-9,33,4,5,7,-2
CCOc1ccc2nc(NCCNC(=O)Nc3ccccc3)c(C#N)cc2c1,14,8,86*,25,5,25
N#CC(C#N)=Cc1c[nH]c(=O)c(C#N)c1Nc1ccccc1,.,.,67*,.,.,.

# High-throughput results from PubChem BioAssay.
